# Legend:
# Assay type in all cases: functional
# Candida albicans [1] = assay: Antifungal activity against Candida albicans SC5314 after 24 hrs; settings: SC5314, 24 h
# How it was run: (§1)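 Broth dilution MIC per NCCLS recommendations. Compounds were dissolved in DMSO in growth medium, then inoculated and incubated at 35 °C, with growth read at 24 h for C. albicans. MIC80 is the first well showing about 80% growth reduction versus the drug-free well. Values are the mean of three replicate tests.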
# Cryptococcus neoformans = assay: Antifungal activity against Cryptococcus neoformans after 72 hrs
# How it was run: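 NCCLS-based broth dilution against C. neoformans. Test agents were in DMSO in growth medium, inoculated and held at 35 °C, and MIC80 was read at 72 h. MIC80 is the first well with roughly 80% less growth than the drug-free well. Each value averages three replicate tests.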
# Aspergillus fumigatus = assay: Antifungal activity against Aspergillus fumigatus after 5 to 7 days
# How it was run: (§2)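 Filamentous fungi were tested by broth dilution following NCCLS recommendations. Compounds were dissolved in DMSO in growth medium, inoculated and incubated at 35 °C, with MIC80 read after 5–7 days. MIC80 is the first well with approximately 80% growth reduction relative to the drug-free well. Results are the mean of three replicates.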
# Candida albicans [2] = assay: Antifungal activity against Candida albicans SCY0109 after 24 hrs; settings: SCY0109, 24 h; how it was run: as §1
# Nakaseomyces glabratus = assay: Antifungal activity against Candida glabrata after 5 to 7 days
# Pichia kudriavzevii = assay: Antifungal activity against Candida krusei after 5 to 7 days
# How it was run: (§3)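 MIC measured by broth dilution per NCCLS recommendations. Compounds were dissolved in DMSO in growth medium, inoculated and incubated at 35 °C. MIC80 is the first well with approximately 80% lower growth than the drug-free well. Values are the mean of three replicate tests.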
# Trichophyton rubrum = assay: Antifungal activity against Trichophyton rubrum after 5 to 7 days
# How it was run: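 Broth dilution per NCCLS recommendations against an ATCC strain; compounds dissolved in DMSO in growth medium; incubated at 35 °C. MIC80 is the first well with about 80% growth reduction versus the drug-free well, read at 5–7 days for filamentous fungi. Values are the mean of three replicate tests.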
# Candida parapsilosis = assay: Antifungal activity against Candida parapsilosis after 5 to 7 days; settings: Lodderomyces parapsilosis
# Nannizzia gypsea = assay: Antifungal activity against Microsporum gypseum after 5 to 7 days; how it was run: as §2
# Candida tropicalis = assay: Antifungal activity against Candida tropicalis after 24 hrs; how it was run: as §3
SMILES,MIC80 (Candida albicans [1]) [µg/mL],MIC80 (Cryptococcus neoformans) [µg/mL],MIC80 (Aspergillus fumigatus) [µg/mL],other results
C[C@@H](N(C)C1CC1)[C@](O)(Cn1cncn1)c1ccc(F)cc1F,0.125,0.125,8,
C[C@@H](n1cc(-c2cccnc2)nn1)[C@](O)(Cn1cncn1)c1ccc(F)cc1F,0.5,1,> 64,
C[C@@H](N(Cc1ccccc1)C1CC1)[C@](O)(Cn1cncn1)c1ccc(F)cc1F,8,8,8,
C[C@@H](n1cc(-c2ccsc2)nn1)[C@](O)(Cn1cncn1)c1ccc(F)cc1F,0.0625,0.0625,4,
CCN[C@H](C)[C@](O)(Cn1cncn1)c1ccc(F)cc1F,0.5,0.5,32,
CCN1CCN([C@H](C)[C@](O)(Cn2cncn2)c2ccc(F)cc2F)CC1,2,2,64,
C[C@@H](n1cc(-c2ccccc2Cl)nn1)[C@](O)(Cn1cncn1)c1ccc(F)cc1F,0.0156,0.0156,16,
CCCCCN[C@H](C)[C@](O)(Cn1cncn1)c1ccc(F)cc1F,0.125,0.125,4,
CC(C)N[C@H](C)[C@](O)(Cn1cncn1)c1ccc(F)cc1F,0.25,0.25,16,
C[C@@H](n1cc(-c2cccc(N)c2)nn1)[C@](O)(Cn1cncn1)c1ccc(F)cc1F,0.5,1,> 64,
CCCCN[C@H](C)[C@](O)(Cn1cncn1)c1ccc(F)cc1F,0.125,0.125,8,
Cc1ccc(-c2cn([C@H](C)[C@](O)(Cn3cncn3)c3ccc(F)cc3F)nn2)cc1,0.125,0.0625,> 64,
CCc1ccc(-c2cn([C@H](C)[C@](O)(Cn3cncn3)c3ccc(F)cc3F)nn2)cc1,0.5,0.5,> 64,
C[C@@H](n1cc(-c2ccccc2F)nn1)[C@](O)(Cn1cncn1)c1ccc(F)cc1F,0.125,0.125,32,
COc1ccc(-c2cn([C@H](C)[C@](O)(Cn3cncn3)c3ccc(F)cc3F)nn2)cc1,0.125,0.0625,> 64,
C[C@@H](n1cc(C2CC2)nn1)[C@](O)(Cn1cncn1)c1ccc(F)cc1F,0.0625,0.0625,32,
C[C@@H](n1cc(-c2cccs2)nn1)[C@](O)(Cn1cncn1)c1ccc(F)cc1F,0.0625,0.0625,16,
C[C@@H](N1CCCC1)[C@](O)(Cn1cncn1)c1ccc(F)cc1F,0.125,0.125,1,
C[C@@H](NC1CCCCC1)[C@](O)(Cn1cncn1)c1ccc(F)cc1F,0.5,0.5,8,
C[C@@H](NCc1ccc(Br)cc1)[C@](O)(Cn1cncn1)c1ccc(F)cc1F,0.0156,0.125,0.5,
C[C@@H](n1cc(-c2cccc(Br)c2)nn1)[C@](O)(Cn1cncn1)c1ccc(F)cc1F,0.5,1,> 64,
CCCCc1ccc(-c2cn([C@H](C)[C@](O)(Cn3cncn3)c3ccc(F)cc3F)nn2)cc1,4,8,> 64,

SMILES,MIC80 (Candida albicans [1]) [µg/mL],MIC80 (Cryptococcus neoformans) [µg/mL],MIC80 (Aspergillus fumigatus) [µg/mL],other results
C[C@@H](n1cc(-c2ccc(Cl)cc2)nn1)[C@](O)(Cn1cncn1)c1ccc(F)cc1F,0.125,0.0156,32,
CCC(C)N[C@H](C)[C@](O)(Cn1cncn1)c1ccc(F)cc1F (stereo partly drawn),0.125,0.125,4,
C[C@@H](n1cc(-c2ccncc2)nn1)[C@](O)(Cn1cncn1)c1ccc(F)cc1F,1,1,> 64,
C[C@@H](n1cc(-c2ccccc2)nn1)[C@](O)(Cn1cncn1)c1ccc(F)cc1F,0.125,0.0625,16,
C[C@@H](c1ncncc1F)[C@](O)(Cn1cncn1)c1ccc(F)cc1F [VORICONAZOLE],0.0312,0.0312,0.25,MIC80 (Candida albicans [2]): 0.0156 µg/mL; MIC80 (Nakaseomyces glabratus): 0.0312 µg/mL; MIC80 (Pichia kudriavzevii): 0.25 µg/mL; MIC80 (Trichophyton rubrum): 0.125 µg/mL; MIC80 (Candida parapsilosis): 0.0312 µg/mL; MIC80 (Nannizzia gypsea): 0.25 µg/mL; MIC80 (Candida tropicalis): 0.25 µg/mL
C[C@@H](n1cc(CN)nn1)[C@](O)(Cn1cncn1)c1ccc(F)cc1F,0.25,0.25,> 64,
Cc1ccc(CN(C2CC2)[C@H](C)[C@](O)(Cn2cncn2)c2ccc(F)cc2F)cc1,8,5,> 64,
C[C@@H](n1cc(-c2cccc(Cl)c2)nn1)[C@](O)(Cn1cncn1)c1ccc(F)cc1F,0.0625,0.0625,> 64,
C[C@@H](n1cc(-c2ccc(N)cc2)nn1)[C@](O)(Cn1cncn1)c1ccc(F)cc1F,0.5,0.5,> 64,
C[C@@H](N=[N+]=[N-])[C@](O)(Cn1cncn1)c1ccc(F)cc1F,0.0156,0.0625,8,
C[C@@H](NCc1ccccc1)[C@](O)(Cn1cncn1)c1ccc(F)cc1F,0.0312,0.125,1,
C[C@@H](n1cc(-c2ccc(Br)cc2)nn1)[C@](O)(Cn1cncn1)c1ccc(F)cc1F,0.25,0.25,> 64,
CCN(C1CC1)[C@H](C)[C@](O)(Cn1cncn1)c1ccc(F)cc1F,1,1,> 64,
C[C@@H](n1cc(-c2ccc(F)cc2)nn1)[C@](O)(Cn1cncn1)c1ccc(F)cc1F,0.0625,0.0625,32,
C[C@@H](n1cc(-c2cccc(F)c2)nn1)[C@](O)(Cn1cncn1)c1ccc(F)cc1F,0.25,0.0625,> 64,
COCCCN[C@H](C)[C@](O)(Cn1cncn1)c1ccc(F)cc1F,0.25,0.5,2,
C[C@@H](N(Cc1ccc(Cl)cc1)C1CC1)[C@](O)(Cn1cncn1)c1ccc(F)cc1F,8,4,> 64,
CCCN(C1CC1)[C@H](C)[C@](O)(Cn1cncn1)c1ccc(F)cc1F,1,2,8,
C[C@@H](NCC1CC1)[C@](O)(Cn1cncn1)c1ccc(F)cc1F,0.125,0.125,8,
C[C@@H](NC1CC1)[C@](O)(Cn1cncn1)c1ccc(F)cc1F,0.0156,0.0156,1,MIC80 (Candida albicans [2]): 0.0078 µg/mL; MIC80 (Nakaseomyces glabratus): 0.0156 µg/mL; MIC80 (Pichia kudriavzevii): 0.5 µg/mL; MIC80 (Trichophyton rubrum): 0.0625 µg/mL; MIC80 (Candida parapsilosis): 0.25 µg/mL; MIC80 (Nannizzia gypsea): 0.125 µg/mL; MIC80 (Candida tropicalis): 0.5 µg/mL
CCCN[C@H](C)[C@](O)(Cn1cncn1)c1ccc(F)cc1F,0.125,0.0625,8,
